The source made the active and inactive calls. The rule behind the calls is not given here.
Columns and labels:
[1] = system: Rattus norvegicus; assay: Anti-ischemia activity in Sprague-Dawley rat transient middle cerebral artery occlusion model assessed as upregulation of Bcl-2 protein expression in cerebral cortex at 1.5 to 6 mg/kg, iv measured 24 hrs post reperfusion by Western blot analysis relative to vehicle-treated control; format: functional, organism-based
Method in brief: (§1)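 Rats underwent 60 min intraluminal right MCA occlusion under chloral hydrate, then reperfusion, with iv saline or drug (1.5, 3.0, 6.0 mg/kg) at reperfusion. At 24 h they were saline-perfused and cortex and hippocampus lysed in RIPA buffer. Protein was BCA-normalized, run on SDS-PAGE and blotted for Bcl-2, Bax, cleaved caspase-3 and β-actin with ECL detection; n = 4.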

[2] = system: PC-12; assay: Neuroprotective activity in rat PC12 cells assessed as attenuation of oxygen-glucose deprivation-induced cellular damage at 10 uM by MTT assay relative to control; format: functional
Method in brief: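 PC12 cells were seeded at 5×10^3/well for 24 h. OGD insult was low-glucose medium plus 5 mM sodium dithionite for 24 h, given together with 10 µM compound. MTT (5 mg/mL) was added for 4 h and absorbance read at 570 nm. Viability was expressed as % of full-medium control; n = 3.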

[3] = system: Rattus norvegicus; assay: Anti-ischemia activity in Sprague-Dawley rat transient middle cerebral artery occlusion model assessed as inhibition of Bax protein expression in cerebral cortex at 1.5 to 6 mg/kg, iv measured 24 hrs post reperfusion by Western blot analysis relative to vehicle-treated control; format: functional, organism-based; method in brief: as §1
[4] = system: Plasma; assay: Drug uptake in Sprague-Dawley rat plasma at 2 x 10^-5 mol/kg, iv measured at 60 mins by LC-MS analysis; format: ADME, organism-based; conditions: in vivo, 1 h
Method in brief: (§2)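 Male Sprague-Dawley rats (260-280 g, n = 4) given a single iv dose of 6 mg/kg. Blood was taken from the jugular vein into heparin tubes under ether, and plasma was spun out and stored at -70 °C. After saline perfusion, cortex was homogenized in 2 volumes of water. Samples were precipitated with acetonitrile with internal standard added and quantified by LC-MS against a weighted linear calibration.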

[5] = system: Rattus norvegicus; assay: In vivo neuroprotective activity in Sprague-Dawley rat transient middle cerebral artery occlusion model assessed as suppression of neuronal loss in hippocampus at 1.5 to 6 mg/kg, iv measured 24 hrs post reperfusion by TUNEL assay; format: functional, organism-based
Method in brief: (§3)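 Transient MCAO in rats (60 min occlusion), with iv treatment at 1.5, 3.0 or 6.0 mg/kg at reperfusion. At 24 h brains were perfusion-fixed in 4% paraformaldehyde and paraffin-embedded. Hippocampal or cortical sections were proteinase K-treated (20 µg/mL, 15 min, RT), given TdT reaction (37 °C, 1 h) and anti-digoxigenin-AP detection, and TUNEL-positive cells were examined at 200×.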

[6] = AUC in Sprague-Dawley rat cortex at 2 x 10^-5 mol/kg, iv by LC-MS analysis; format: ADME, organism-based; conditions: 2e-05 mol/kg; method in brief: as §2
[7] = system: Rattus norvegicus; assay: Anti-ischemia activity in Sprague-Dawley rat transient middle cerebral artery occlusion model assessed as upregulation of Bcl-2 protein expression in hippocampus at 1.5 to 6 mg/kg, iv measured 24 hrs post reperfusion by Western blot analysis relative to vehicle-treated control; format: functional, organism-based; method in brief: as §1
[8] = system: Rattus norvegicus; assay: In vivo neuroprotective activity in Sprague-Dawley rat transient middle cerebral artery occlusion model assessed as suppression of neuropathological changes at 1.5 to 6 mg/kg, iv measured 24 hrs post reperfusion by uranyl acetate/lead citrate staining-based transmission electron microscopic analysis; format: functional, organism-based
Method in brief: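 Rats had 60 min MCAO with iv dosing (1.5-6.0 mg/kg) at reperfusion. At 24 h they were perfused with PBS, then acrolein in 2% paraformaldehyde. Tissue was postfixed in 2.5% glutaraldehyde for 2 h and 1% OsO4 for 2 h, dehydrated and Epon-embedded. Ultrathin sections were stained with uranyl acetate/lead citrate and examined by TEM at 12000×.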

[9] = Cmax in Sprague-Dawley rat cortex at 2 x 10^-5 mol/kg, iv measured at 2 mins by LC-MS analysis; format: ADME, organism-based; conditions: 2e-05 mol/kg; method in brief: as §2
[10] = Volume of distribution in Sprague-Dawley rat plasma at 2 x 10^-5 mol/kg, iv by LC-MS analysis; format: ADME, organism-based; conditions: 2e-05 mol/kg; method in brief: as §2
[11] = Tmax in Sprague-Dawley rat plasma at 2 x 10^-5 mol/kg, iv by LC-MS analysis; format: ADME, organism-based; conditions: 2e-05 mol/kg; method in brief: as §2
[12] = system: Rattus norvegicus; assay: In vivo neuroprotective activity in Sprague-Dawley rat transient middle cerebral artery occlusion model assessed as reduction of infarct size at 6 mg/kg, iv measured 24 hrs post reperfusion by TTC staining assay relative to vehicle-treated control; format: functional; design: scale not given: the % may be the effect or the level left
Method in brief: (§4)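 Male Sprague-Dawley rats, 7 weeks, 260–280 g, under 10% chloral hydrate ip. Right MCA occluded 60 min by tip-burned 4-0 nylon thread via common carotid, then reperfused. Saline or drug given iv at reperfusion, ethanol as cosolvent. Killed 24 h later; six 2 mm slices in 1% TTC in PBS, 37 °C, 30 min. Infarct area traced as % of total area; n = 12.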

[13] = system: Cortex; assay: Clearance in Sprague-Dawley rat cortex at 2 x 10^-5 mol/kg, iv by LC-MS analysis; format: ADME, organism-based; conditions: in vivo; method in brief: as §2
[14] = system: Rattus norvegicus; assay: In vivo neuroprotective activity in Sprague-Dawley rat transient middle cerebral artery occlusion model assessed as reduction of brain-water content at 1.5 to 6 mg/kg, iv measured 24 hrs post reperfusion; format: functional, organism-based
Method in brief: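 Male SD rats (7 weeks, 260-280 g) had 60 min transient right MCA occlusion with a nylon filament, then reperfusion. Saline or drug (1.5, 3.0, 6.0 mg/kg) was injected iv at reperfusion. Animals without neurological deficit were replaced. At 24 h brains were oven-dried at 110 °C for 24 h, and water content was taken as (wet−dry)/wet; n = 12.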

[15] = Terminal half life in Sprague-Dawley rat cortex at 2 x 10^-5 mol/kg, iv by LC-MS analysis; format: ADME, organism-based; conditions: 2e-05 mol/kg, read-out: beta t1/2; method in brief: as §2
[16] = Terminal half life in Sprague-Dawley rat plasma at 2 x 10^-5 mol/kg, iv by LC-MS analysis; format: ADME, organism-based; conditions: 2e-05 mol/kg, read-out: beta t1/2; method in brief: as §2
[17] = AUC in Sprague-Dawley rat plasma at 2 x 10^-5 mol/kg, iv by LC-MS analysis; format: ADME, organism-based; conditions: 2e-05 mol/kg; method in brief: as §2
[18] = system: Rattus norvegicus; assay: Anti-ischemia activity in Sprague-Dawley rat transient middle cerebral artery occlusion model assessed as inhibition of Bax protein expression in hippocampus at 1.5 to 6 mg/kg, iv measured 24 hrs post reperfusion by Western blot analysis relative to vehicle-treated control; format: functional, organism-based; method in brief: as §1
[19] = system: Cortex; assay: Drug uptake in Sprague-Dawley rat cortex at 2 x 10^-5 mol/kg, iv measured at 60 mins by LC-MS analysis; format: ADME, organism-based; conditions: in vivo, 1 h; method in brief: as §2
[20] = system: Rattus norvegicus; assay: In vivo neuroprotective activity in Sprague-Dawley rat transient middle cerebral artery occlusion model assessed as suppression of neuronal loss in cerebral cortex at 1.5 to 6 mg/kg, iv measured 24 hrs post reperfusion by TUNEL assay; format: functional, organism-based; method in brief: as §3
[21] = Clearance in Sprague-Dawley rat plasma at 2 x 10^-5 mol/kg, iv by LC-MS analysis; format: ADME, organism-based; conditions: 2e-05 mol/kg; method in brief: as §2
[22] = system: Rattus norvegicus; assay: Anti-ischemia activity in Sprague-Dawley rat transient middle cerebral artery occlusion model assessed as inhibition of cleaved caspase-3 protein expression in cerebral cortex at 1.5 to 6 mg/kg, iv measured 24 hrs post reperfusion by Western blot analysis relative to vehicle-treated control; format: functional, organism-based; method in brief: as §1
[23] = system: Rattus norvegicus; assay: In vivo neuroprotective activity in Sprague-Dawley rat transient middle cerebral artery occlusion model assessed as reduction of infarct size at 3 mg/kg, iv measured 24 hrs post reperfusion by TTC staining assay relative to vehicle-treated control; format: functional; design: scale not given: the % may be the effect or the level left; method in brief: as §4

Compound: COc1cc(O)cc2oc(=O)c(N3CCN(C)CC3)c(C)c12
- Activity [1]: Active
- Activity [2]: 66%
- inhibition [3]: Active
- Drug uptake [4]: Not Active
- Activity [5]: Active
- AUC [6]: 42.4 ng·h/mL
- Activity [7]: Active
- Activity [8]: Active
- Cmax [9]: 122 ng/mL
- Vd [10]: 0.084 L
- Tmax [11]: 2 min
- Activity [12]: 18.89%
- CL [13]: 0.558 L/min
- Activity [14]: Active
- half-life [15]: 15.5 min
- half-life [16]: 6.51 min
- AUC [17]: 2870 ng·h/mL
- inhibition [18]: Active
- Drug uptake [19]: Not Active
- Activity [20]: Active
- clearance [21]: 9 mL/min
- inhibition [22]: Active
- Activity [23]: 20.36%

From ChEMBL document CHEMBL2417530, “Coumarin derivatives protect against ischemic brain injury in rats” (Eur J Med Chem, 2013)
